Values after ≈ are worked out from the molar mass of the structure shown.
Legend:
Format in all cases: functional
[1] = system: Helicobacter pylori; experiment: Anti-bacterial activity against Helicobacter pylori NCTC 11637 measured after 72 hrs incubation by modified broth dilution method
[2] = system: Helicobacter pylori; experiment: Bactericidal activity against Helicobacter pylori NCTC 11637 measured after 72 hrs of incubation under microaerophilic conditions by modified broth dilution method; conditions: read-out: MBC99.9
Outline: (§1)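 H. pylori (NCTC 11637, F1, 23, F4). Wells with no visible growth in the MIC assay spotted (10 μL) onto Skirrow agar. Plates incubated 72 h at 37 °C, microaerophilic, 100% humidity. MBC = concentration killing 99.9% of the initial inoculum. Triplicate, on at least three different days.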

[3] = system: Helicobacter pylori; experiment: Bactericidal against Helicobacter pylori measured after 72 hrs of incubation under microaerophilic conditions by modified broth dilution method; conditions: for MBC: Helicobacter pylori, read-out: MBC99.9
Outline: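 Wells with no visible growth in the MIC assay spotted (10 μL) onto Skirrow agar. Plates incubated 72 h at 37 °C, microaerophilic, 100% humidity. Triplicate, on at least three different days.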

[4] = system: Helicobacter pylori; experiment: Anti-bacterial activity against Helicobacter pylori measured after 72 hrs incubation by modified broth dilution method
[5] = system: Helicobacter pylori; experiment: Anti-bacterial activity against Helicobacter pylori Clinical isolate F1 measured after 72 hrs incubation by modified broth dilution method
[6] = system: Helicobacter pylori; experiment: Anti-bacterial activity against Helicobacter pylori Clinical isolate F4 measured after 72 hrs incubation by modified broth dilution method
[7] = system: Helicobacter pylori; experiment: Anti-bacterial activity against Helicobacter pylori Clinical isolate 23 measured after 72 hrs incubation by modified broth dilution method
[8] = system: Helicobacter pylori; experiment: Bactericidal activity against Helicobacter pylori Clinical isolate 23 measured after 72 hrs of incubation under microaerophilic conditions by modified broth dilution method; conditions: read-out: MBC99.9; outline: as §1
[9] = system: Helicobacter pylori; experiment: Bactericidal activity against Helicobacter pylori Clinical isolate F1 measured after 72 hrs of incubation under microaerophilic conditions by modified broth dilution method; conditions: read-out: MBC99.9; outline: as §1
[10] = system: Helicobacter pylori; experiment: Bactericidal against Helicobacter pylori Clinical isolate F4 measured after 72 hrs of incubation under microaerophilic conditions by modified broth dilution method; conditions: read-out: MBC99.9; outline: as §1

SMILES	MIC [1] [µg/mL]	MIC50 [4] [µg/mL]	MIC90 [4] [µg/mL]	MIC [5] [µg/mL]	MIC [6] [µg/mL]	MIC [7] [µg/mL]	MBC [2] [µg/mL]	MBC90 [3] [µg/mL]	MBC [8] [µg/mL]	MBC [9] [µg/mL]	MBC [10] [µg/mL]	MBC [3] [µg/mL]
COc1cc(C=O)cc(/N=N/c2ccc(C)cc2)c1O	4 (≈ 14.8 µM)	4 (≈ 14.8 µM)	8 (≈ 29.6 µM)	2 (≈ 7.4 µM)	8 (≈ 29.6 µM)	8 (≈ 29.6 µM)	4 (≈ 14.8 µM)	8 (≈ 29.6 µM)	8 (≈ 29.6 µM)	2 (≈ 7.4 µM)	8 (≈ 29.6 µM)	–
Cc1cc(/N=N/c2ccccc2Cl)c(C(C)C)c(/N=N/c2ccccc2Cl)c1O	128 (≈ 300 µM)	128 (≈ 300 µM)	128 (≈ 300 µM)	64 (≈ 150 µM)	128 (≈ 300 µM)	128 (≈ 300 µM)	128 (≈ 300 µM)	>128	> 128	> 128	> 128	–
C=CCc1cccc(OC)c1O	> 128	> 128	> 128	> 128	> 128	> 128	> 128	–	> 128	> 128	> 128	> 128
COc1cc(C)c(/N=N/c2ccc([N+](=O)[O-])cc2)cc1C(C)C	> 128	> 128	> 128	> 128	> 128	> 128	> 128	>128	> 128	> 128	> 128	–
COc1cc(C=O)ccc1O [VANILLIN]	> 128	> 128	> 128	> 128	128 (≈ 841 µM)	> 128	> 128	–	> 128	> 128	128 (≈ 841 µM)	> 128
C=CCc1cc(/N=N/c2cccc([N+](=O)[O-])c2)c(O)c(OC)c1	128 (≈ 409 µM)	128 (≈ 409 µM)	> 128	128 (≈ 409 µM)	128 (≈ 409 µM)	128 (≈ 409 µM)	128 (≈ 409 µM)	>128	128 (≈ 409 µM)	> 128	128 (≈ 409 µM)	–
C=CCc1cc(/N=N/c2cccc(OC)c2)c(O)c(OC)c1	> 128	> 128	> 128	> 128	> 128	> 128	> 128	>128	> 128	> 128	> 128	–
COc1cccc(C=O)c1O	8 (≈ 52.6 µM)	8 (≈ 52.6 µM)	16 (≈ 105 µM)	4 (≈ 26.3 µM)	8 (≈ 52.6 µM)	16 (≈ 105 µM)	16 (≈ 105 µM)	–	16 (≈ 105 µM)	4 (≈ 26.3 µM)	8 (≈ 52.6 µM)	16 (≈ 105 µM)

Further lines, with some results ahead:

MIC [1] [µg/mL]	MIC50 [4] [µg/mL]	MIC90 [4] [µg/mL]	MIC [5] [µg/mL]	MIC [6] [µg/mL]	MIC [7] [µg/mL]	SMILES	MBC [2] [µg/mL]	MBC90 [3] [µg/mL]	MBC [8] [µg/mL]	MBC [9] [µg/mL]	MBC [10] [µg/mL]	MBC [3] [µg/mL]
64 (≈ 220 µM)	64 (≈ 220 µM)	64 (≈ 220 µM)	16 (≈ 55 µM)	64 (≈ 220 µM)	64 (≈ 220 µM)	COc1cc(C=O)cc(/N=N/c2ccccc2Cl)c1O	64 (≈ 220 µM)	64 (≈ 220 µM)	64 (≈ 220 µM)	16 (≈ 55 µM)	64 (≈ 220 µM)	–
4 (≈ 13.9 µM)	4 (≈ 13.9 µM)	4 (≈ 13.9 µM)	4 (≈ 13.9 µM)	2 (≈ 6.93 µM)	4 (≈ 13.9 µM)	Cc1cc(/N=N/c2ccccc2Cl)c(C(C)C)cc1O	4 (≈ 13.9 µM)	4 (≈ 13.9 µM)	4 (≈ 13.9 µM)	4 (≈ 13.9 µM)	2 (≈ 6.93 µM)	–
8 (≈ 28.1 µM)	4 (≈ 14.1 µM)	8 (≈ 28.1 µM)	4 (≈ 14.1 µM)	4 (≈ 14.1 µM)	8 (≈ 28.1 µM)	COc1ccc(/N=N/c2cc(C)c(O)cc2C(C)C)cc1	8 (≈ 28.1 µM)	8 (≈ 28.1 µM)	8 (≈ 28.1 µM)	4 (≈ 14.1 µM)	4 (≈ 14.1 µM)	–
